From BindingDB's records for doi:10.1016/j.bmcl.2018.04.005 (Shanghai Institute of Materia Medica, 2018) come the findings set out here.

The test has as its target T1, Sortase family protein (Staphylococcus aureus, UniProt Q9S446).
T1 sequence (Q9S446 whole entry): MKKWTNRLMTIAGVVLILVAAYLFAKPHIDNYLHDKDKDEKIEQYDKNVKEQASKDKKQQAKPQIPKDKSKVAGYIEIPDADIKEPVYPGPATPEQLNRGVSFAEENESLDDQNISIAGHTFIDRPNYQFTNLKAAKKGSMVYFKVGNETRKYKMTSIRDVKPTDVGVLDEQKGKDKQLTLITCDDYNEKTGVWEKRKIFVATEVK
As to the kind of experiment: Inhibition of Staphylococcus aureus SrtA deltaN24 mutant assessed as decrease in transpeptidation of IsdA (64 to 323 residues) incubated for 1.25 hrs in presence of NH2-Gly3 nucleophile by SDS-PAGE method. In short, it runs like this: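 Recombinant, affinity-purified IsdA64-323 (a natural SrtA substrate from S. aureus) is incubated with purified SrtAΔN24 and NH2-Gly3 nucleophile, with or without test compound. Cleavage at the sorting signal gives the transpeptidation product, which is resolved by SDS-PAGE. Inhibition is judged from partial or complete blockade of product formation. Used as a counter-screen against FRET false positives.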

On to `CC(C)=CC[C@H](O)c1cc(O)c2c(c1O)C(=O)C=CC2=O`, for which the IC50 was 5 µM.
The figure for `CC(C)C=CC(=O)c1cc(O)c2c(O)ccc(O)c2c1O` [5,8-Dihydroxy-2-(1-hydroxy-4-methyl-pent-3-enyl)-[1,4]naphthoquinone] is 5 µM.

As usually defined, the IC50 is the concentration needed to halve the response being measured.
